From ChEMBL document CHEMBL4613270, “Structure-Activity Relationship Study Enables the Discovery of a Novel Berberine Analogue as the RXRα Activator to Inhibit Colon Cancer” (J Med Chem, 2020)
The source made the active and inactive calls. The rule behind the calls is not given here.

Key:
[1] = molecular target: T1, Retinoic acid receptor RXR-alpha (Homo sapiens) (UniProt P19793); assay: Activation of RXRalpha in human KM12C cells assessed as […] protein expression at 25 to 50 uM incubated for 15 hrs by Western blot analysis; type: cell-based
T1 sequence (whole entry): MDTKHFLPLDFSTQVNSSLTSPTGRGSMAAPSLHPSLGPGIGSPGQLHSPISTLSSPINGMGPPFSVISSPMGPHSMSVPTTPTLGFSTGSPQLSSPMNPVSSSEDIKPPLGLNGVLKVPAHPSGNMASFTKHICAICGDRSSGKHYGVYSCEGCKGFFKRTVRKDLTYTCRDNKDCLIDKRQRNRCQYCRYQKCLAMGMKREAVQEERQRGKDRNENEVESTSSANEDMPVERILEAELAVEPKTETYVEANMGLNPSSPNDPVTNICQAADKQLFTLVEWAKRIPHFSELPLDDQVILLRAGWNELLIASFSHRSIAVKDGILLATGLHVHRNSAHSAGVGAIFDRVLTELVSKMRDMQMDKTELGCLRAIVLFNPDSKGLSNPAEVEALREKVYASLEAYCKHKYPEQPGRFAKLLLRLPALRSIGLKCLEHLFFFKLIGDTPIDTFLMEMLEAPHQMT

KM12C = assay: Inhibition of cell proliferation of human KM12C cells at 25 to 50 uM incubated for 15 hrs by EdU assay; type: functional, cell-based
In short: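 KM12C cells grown in MEM with 10% FBS, penicillin/streptomycin, nonessential amino acids and vitamins at 37 °C, 5% CO2. Proliferation was scored with an EdU incorporation kit, and cells were examined under a fluorescence microscope.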

[2] = Toxicity in human HIEC6 cells assessed a reduction in cell viability at 6.25 to 100 uM incubated for 15 hrs by MTT assay; type: cell-based
In short: (§1)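 HIEC-6 cells grown in MEM with 4% FBS, HEPES, GlutaMAX and 10 ng/mL EGF. MEF cells grown in DMEM high glucose with 10% FBS. Cells plated at 1×10⁴ per well and treated with a concentration series for 15 h. Viability read by MTT: 4 h at 37 °C, DMSO solubilization, absorbance at 570 nm.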

[3] = molecular target: T1, Retinoic acid receptor RXR-alpha (Homo sapiens); assay: Activation of RXRalpha in human KM12C cells assessed as increase transactivational activity on RXRE at 25 to 50 uM incubated for 15 hrs by luciferase reporter gene assay; type: cell-based
In short: (§2)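 Endogenous RXRα transactivation on an RXRE luciferase reporter, lipofection-transfected; compound added 20 h post-transfection for 15 h; lysis in passive lysis buffer at 4 °C, 1 h; firefly and Renilla luciferase activities read by dual-luciferase assay.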

[4] = molecular target: T1, Retinoic acid receptor RXR-alpha (Homo sapiens); assay: Activation of RXRalpha in human KM12C cells assessed as […] crease in p21 (WAF1/CIP1) mRNA expression at 25 to 50 uM incubated for 15 hrs in presence of RXRalpha shRNA by real-time PCR analysis; type: cell-based
[5] = molecular target: T1, Retinoic acid receptor RXR-alpha (Homo sapiens); assay: Activation of RXRalpha in human KM12C cells assessed as increase in p21 (WAF1/CIP1) protein expression at 25 to 50 uM incubated for 15 hrs in presence of RXRalpha shRNA by Western blot analysis; type: cell-based
MEF = assay: Toxicity in mouse MEF cells assessed a reduction in cell viability at 6.25 to 100 uM incubated for 15 hrs by MTT assay; type: cell-based; in short: as §1
[6] = Hepatotoxicity in BALB/c mouse xenografted with human KM12C cells assessed as induction of necrotic hepatocytes at 100 mg/kg, ig dosed daily for 15 days by H and E staining; type: toxicity, organism-based; conditions: in vivo, po, 360 h
[7] = molecular target: T1, Retinoic acid receptor RXR-alpha (Homo sapiens); assay: Binding affinity to His-tagged RXRalpha LBD (unknown origin) expressed in Escherichia coli strain BL21 (DE3) at 200 uM by STD-NMR spectroscopy
[8] = Hepatotoxicity in BALB/c mouse xenografted with human KM12C cells assessed as induction of hepatocellular morphology damage at 100 mg/kg, ig dosed daily for 15 days by H and E staining; type: toxicity, organism-based; conditions: in vivo, po, 360 h
[9] = molecular target: T1, Retinoic acid receptor RXR-alpha (Homo sapiens); assay: Activation of RXRalpha in human HCT116 cells assessed as increase transactivational activity on RXRE at 30 to 60 uM incubated for 15 hrs by luciferase reporter gene assay; type: cell-based; conditions: HCT-116; in short: as §2
[10] = molecular target: T1, Retinoic acid receptor RXR-alpha (Homo sapiens); assay: Activation of RXRalpha in human KM12C cells assessed as reduction in Cdc2 protein expression at 25 to 50 uM incubated for 15 hrs in presence of RXRalpha shRNA by Western blot analysis; type: cell-based
[11] = molecular target: T1, Retinoic acid receptor RXR-alpha (Homo sapiens); assay: Activation of RXRalpha in human KM12C cells assessed as reduction in c-Myc mRNA expression at 25 to 50 uM incubated for 15 hrs in presence of RXRalpha shRNA by real-time PCR analysis; type: cell-based

## COc1ccc2c(c1)CC[n+]1cc3c(OC)cccc3cc1-2.[Cl-]
[1]
  Activity: Active
KM12C
  inhibition: Active
[2]
  Activity: Non-Toxic
[3]
  Activity: Active
[4]
  Activity: inactive
[5]
  Activity: inactive
MEF
  Activity: Non-Toxic
[6]
  Activity: Non-Toxic
[7]
  Activity: Active
[8]
  Activity: Non-Toxic
[9]
  Activity: Active
[10]
  Activity: inactive
[11]
  Activity: inactive
